In ChEMBL document CHEMBL1157324, “Lophocladines, bioactive alkaloids from the red alga Lophocladia sp” (J Nat Prod, 2006):
Active and inactive are the calls of the source. No cut-off for these calls is given here.

Assays:
[1] = system: A10; experiment: Induction of actin microfilament disrupting activity in rat A10 cells at 45 uM after 24 hrs; format: functional, cell-based
Summary of the method: (§1)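 A-10 rat aortic smooth muscle cells on glass coverslips in BME with 10% fetal calf serum, treated 24 h. Fixed in 3% paraformaldehyde, permeabilised with 0.2% Triton X-100, reduced with sodium borohydride. Actin stained 45 min with 100 nM TRITC-phalloidin, DNA with DAPI. Examined by fluorescence microscopy.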

[2] = system: A10; experiment: Induction of nucleus breakdown into micronuclei in rat A10 cells; format: functional, cell-based
Summary of the method: (§2)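 A-10 cells on glass coverslips in Basal Medium Eagle with 10% FBS, treated 18-24 h. Methanol-fixed, blocked with 10% calf serum, probed with monoclonal β-tubulin antibody then FITC sheep anti-mouse secondary for 1 h. Nuclei stained with 0.1 μg/mL DAPI. Examined by fluorescence microscopy.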

[3] = system: N2a; experiment: Cytotoxicity against mouse Neuro2a cells at 45 uM after 48 hrs by MTT assay; format: functional, cell-based
Summary of the method: (§3)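 Cells grown in RPMI-1640 with L-glutamine, 1 mM pyruvate, penicillin/streptomycin, 0.2% bicarbonate and 10% FBS, seeded at 6000 cells/well. After 24 h, compound in DMSO diluted into serum-free medium was added (DMSO under 1% final), as a single screening concentration or a dilution series. Viability by MTT reduction after 48 h.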

[4] = system: MDA-MB-435; experiment: Cell cycle arrest in human MDA-MB-435 cells assessed as accumulation at S phase at 20 uM after 24 hrs by flow cytometry; format: functional
Summary of the method: (§4)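 MDA-MB-435 cells grown in IMEM with 10% FBS and gentamycin. Exposed 24 h to vehicle or sample, harvested and stained with Krishan's reagent. Propidium iodide intensity read by flow cytometry, with quality-control samples each run. Percentage of cells in each cycle phase fitted by manual analysis.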

[5] = system: MDA-MB-435; experiment: Cell cycle arrest in human MDA-MB-435 cells assessed as accumulation at G1 phase at 20 uM after 24 hrs by flow cytometry; format: functional; summary of the method: as §4
[6] = system: NCI-H460; experiment: Cytotoxicity against human NCI-H460 cells after 48 hrs by MTT assay; format: functional, cell-based; conditions: NCI-H460, 48 h; summary of the method: as §3
[7] = system: MDA-MB-435; experiment: Cytotoxicity against human MDA-MB-435 cells after 48 hrs by SRB assay; format: functional, cell-based; conditions: MDA-MB-435, 48 h
Summary of the method: (§5)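 MDA-MB-435 cells grown in IMEM with 10% FBS, attached 24 h in 96-well plates, then exposed 48 h to compound or EtOH vehicle. Fixed with 10% TCA at 4 °C for 1 h, stained with 0.4% SRB for 30 min, washed with 1% HOAc, solubilised in 10 mM Tris. Absorbance read at 560 nm. IC50 taken from linear portion of log dose-response curves.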

[8] = system: NCI-H460; experiment: Induction of morphological changes in human NCI-H460 cells at 13.5 uM after 6 days; format: functional
[9] = system: A10; experiment: Induction of microtubule depolymerization in rat A10 cells at 113 uM after 24 hrs by indirect immunofluorescence technique; format: functional, cell-based; summary of the method: as §2
[10] = system: A10; experiment: Induction of actin microfilament disrupting activity in rat A10 cells at 113 uM after 24 hrs; format: functional, cell-based; summary of the method: as §1
[11] = system: A10; experiment: Induction of microtubule depolymerization in rat A10 cells at 45 uM after 24 hrs by indirect immunofluorescence technique; format: functional; conditions: A10, 24 h; summary of the method: as §2
[12] = system: NCI-H460; experiment: Induction of morphological changes in human NCI-H460 cells at 13.5 uM after 24 hrs; format: functional, cell-based
[13] = system: MDA-MB-435; experiment: Cell cycle arrest in human MDA-MB-435 cells assessed as accumulation at G2/M phase at 20 uM after 24 hrs by flow cytometry; format: functional; summary of the method: as §4
[14] = target: Delta-type opioid receptor (Homo sapiens) (UniProt P41143); experiment: Agonist activity at human delta opioid receptor expressed in CHO cells assessed as inhibition of forskolin-stimulated adenylyl cyclase relative to [D-Pen2,D-Pen5]-enkephalin; format: functional, cell-based
Chain of Delta-type opioid receptor (Homo sapiens) (P41143 whole entry): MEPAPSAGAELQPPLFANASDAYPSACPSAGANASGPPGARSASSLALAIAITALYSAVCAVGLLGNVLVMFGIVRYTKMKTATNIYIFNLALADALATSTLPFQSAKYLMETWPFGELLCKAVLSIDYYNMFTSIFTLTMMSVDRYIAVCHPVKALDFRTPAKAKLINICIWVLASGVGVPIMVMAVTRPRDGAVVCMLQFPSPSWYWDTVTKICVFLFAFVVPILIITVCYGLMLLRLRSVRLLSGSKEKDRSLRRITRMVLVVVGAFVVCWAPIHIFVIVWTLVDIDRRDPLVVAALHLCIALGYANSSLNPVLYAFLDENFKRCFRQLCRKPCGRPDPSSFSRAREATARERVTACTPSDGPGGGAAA
Summary of the method: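 δ-Opioid receptor-expressing CHO cells washed with serum-free F12 Ham's medium, labelled 8 h with 1.2 μCi [3H]adenine. Then 40 min at 37 °C with 50 μM Ro20-1724, peptidase inhibitors (10 μM bestatin, 30 μM captopril, 50 μM L-leucyl-L-leucine), 50 μM forskolin and varied ligand concentrations. [3H]cAMP isolated on cation-exchange resin and alumina, counted with [14C]cAMP recovery correction.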

[15] = system: MDA-MB-435; experiment: Cytotoxicity against human MDA-MB-435 cells at 450 uM after 48 hrs by SRB assay; format: functional, cell-based; summary of the method: as §5
[16] = target: Delta-type opioid receptor (Homo sapiens) (UniProt P41143); experiment: Displacement of [3H][D-Ala2,D-Leu5]enkephalin from human cloned delta opioid receptor at 10 uM
Summary of the method: (§6)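 Receptor screen run by the NIMH Psychoactive Drug Screening Program. Each compound at 10 μM incubated with the relevant receptor preparation; percent inhibition of radioligand binding determined.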

[17] = system: NCI-H460; experiment: Cytotoxicity against human NCI-H460 cells at 45 uM after 48 hrs by MTT assay; format: functional, cell-based; summary of the method: as §3
[18] = Displacement of radiolabeled MK801 from NMDA receptor at 10 uM; summary of the method: as §6

Activity [14]	inhibition [16] [%]	inhibition [18] [%]	Compound	Activity [1]	Activity [2]	Activity [3]	Activity [4] [%]	Activity [5] [%]	IC50 [6] [µM]	IC50 [7] [µM]	Activity [8] [%]	Activity [9]	Activity [10]	inhibition at 45 µM [11] [%]	Activity [12]	Activity [13] [%]	Activity [15]	Activity [17]
–	–	–	Nc1ncc(-c2ccccc2)c2ccncc12 [LOPHOCLADINE B]	inactive	Active	inactive	8	19.8	64.6	3.1	80	Active	inactive	85	Active	72.2	–	–
inactive	50	50	O=c1[nH]cc(-c2ccccc2)c2ccncc12	–	–	inactive	–	–	–	–	–	–	–	–	–	–	inactive	inactive
